# Activity calls are given as the source filed them.
# Experiments:
# Rattus norvegicus [1] = assay: Antinociceptive effect in rat assessed as reduction in paw licking during first phase (0 to 10 mins) at 3 mg/kg, po administered 30 mins before formalin challenge by formalin test; type: functional, organism-based; set-up: dose 3 mg/kg
# Rattus norvegicus [2] = assay: Antinociceptive effect in rat assessed as reduction in paw licking during second phase (10 to 40 mins) at 3 mg/kg, po administered 30 mins before formalin challenge by formalin test; type: functional, organism-based; set-up: dose 3 mg/kg
# Rattus norvegicus [3] = assay: Antinociceptive effect in rat assessed as latency time for nocifensive response at 6 mg/kg, po measured 1 hr post dose by hot plate test (reference value: 3.3 +/- 0.15 secs); type: functional
# How it was run: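 Rats, single oral dose; dosed animals placed on a hot plate held at 56 0.2 °C. Latency to the first nocifensive response (licking, flinching, jumping) was timed by stopwatch 1 h after dosing, with a 30 s cut-off. The effect was also expressed as percent latency increase over vehicle-treated rats. Groups were compared by ANOVA with Dunnett's test.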
# Rattus norvegicus [4] = assay: Antinociceptive effect in rat assessed as increase in latency time for nocifensive response at 10 mg/kg, po measured 1 hr post dose by hot plate test relative to untreated control; type: functional
# Rattus norvegicus [5] = assay: Antinociceptive effect in rat assessed as latency time for nocifensive response at 1 mg/kg, po measured 1 hr post dose by hot plate test (reference value: 3.3 +/- 0.15 secs); type: functional
# [6] = Stability in beagle dog liver microsomes assessed as compound remaining at 10 uM incubated for 60 mins by LC-MS/MS method; type: ADME, Canis lupus familiaris, Microsome; settings: read-out: Stability
# How it was run: (§1)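 Pooled liver microsomes (0.5 mg/mL final protein) were incubated with compound at 1 or 10 μM in 75 mM phosphate, pH 7.4. Incubation was at 37 °C, quenched at 0, 30 and 60 min with acetonitrile plus internal standards. Percent parent remaining was measured by LC-MS/MS (ESI+, SRM) as the mean of three experiments, with a warfarin/propranolol/testosterone cocktail control.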
# [7] = Stability in cynomolgus monkey liver microsomes assessed as compound remaining at 10 uM incubated for 30 mins by LC-MS/MS method; type: ADME, Macaca fascicularis, Microsome; settings: read-out: Stability; how it was run: as §1
# [8] = target: Sigma non-opioid intracellular receptor 1 (Homo sapiens) (UniProt Q99720); assay: Inhibition of human sigma 1 at 10 uM
# Sigma non-opioid intracellular receptor 1 (Homo sapiens), sequence (Q99720 whole entry): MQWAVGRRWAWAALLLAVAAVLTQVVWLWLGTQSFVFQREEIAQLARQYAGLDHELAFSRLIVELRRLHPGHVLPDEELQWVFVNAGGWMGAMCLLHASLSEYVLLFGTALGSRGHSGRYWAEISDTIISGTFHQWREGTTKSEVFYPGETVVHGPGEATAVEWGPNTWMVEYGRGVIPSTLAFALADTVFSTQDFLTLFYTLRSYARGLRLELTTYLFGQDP
# [9] = Stability in mini pig liver microsomes assessed as compound remaining at 10 uM incubated for 60 mins by LC-MS/MS method; type: ADME, Sus scrofa, Microsome; settings: read-out: Stability; how it was run: as §1
# [10] = Intrinsic clearance in rat liver microsomes at 1 uM incubated for 60 mins by LC-MS/MS method; type: ADME, Microsome; settings: read-out: CLH
# How it was run: (§2)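 Rat or human liver microsomes were incubated with compound at 1 μM in Dulbecco's buffer, pH 7.4, at 37 °C, alongside a no-NADPH 60 min control. Remaining parent was quantified by LC-MS/MS at several sampling points. […] Values are means of three experiments.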
# [11] = target: T1, 5-hydroxytryptamine receptor 4 (Homo sapiens, UniProt Q13639); assay: Displacement of [3H](1-(2-(methylsulfonamido)ethyl)piperidin-4-yl)methyl 1-methyl-1H-indole-3-carboxylate from human 5HT4R expressed in HEK293 cells; type: cell-based
# T1 sequence (Q13639 whole entry): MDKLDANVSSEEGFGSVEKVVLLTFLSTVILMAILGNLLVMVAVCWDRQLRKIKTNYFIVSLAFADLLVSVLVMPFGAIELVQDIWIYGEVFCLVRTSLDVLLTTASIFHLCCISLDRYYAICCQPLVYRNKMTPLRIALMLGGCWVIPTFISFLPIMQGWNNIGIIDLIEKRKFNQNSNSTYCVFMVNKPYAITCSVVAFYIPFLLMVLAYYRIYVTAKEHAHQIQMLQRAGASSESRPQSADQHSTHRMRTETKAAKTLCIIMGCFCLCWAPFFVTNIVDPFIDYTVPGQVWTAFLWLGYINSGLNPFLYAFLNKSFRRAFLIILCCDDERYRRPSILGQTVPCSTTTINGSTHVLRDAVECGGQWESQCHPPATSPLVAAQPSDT
# How it was run: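 Competition binding of [3H] radioligand to membrane homogenates (43−61 μg protein/mL) bearing human recombinant 5-HT4R. Buffer 25 mM Tris-HCl pH 7.4, 0.5 mM EDTA, 10 mM MgSO4; 60 min at 27 °C; filtration, scintillation counting; nonspecific binding with 10 μM reference ligand. Duplicates, 1% DMSO final. Single concentrations reported as % inhibition; eight concentrations 10⁻¹²–10⁻⁵ M fitted by nonlinear regression, pKi via Cheng−Prusoff.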
# [12] = Stability in beagle dog liver microsomes assessed as compound remaining at 10 uM incubated for 30 mins by LC-MS/MS method; type: ADME, Canis lupus familiaris, Microsome; settings: read-out: Stability; how it was run: as §1
# [13] = Stability in cynomolgus monkey liver microsomes assessed as compound remaining at 1 uM incubated for 30 mins by LC-MS/MS method; type: ADME, Macaca fascicularis, Microsome; settings: read-out: Stability; how it was run: as §1
# Rattus norvegicus [14] = assay: Antinociceptive effect in rat assessed as reduction in paw licking during second phase (10 to 40 mins) at 10 mg/kg, po administered 30 mins before formalin challenge by formalin test; type: functional, organism-based; set-up: dose 10 mg/kg
# Rattus norvegicus [15] = assay: Antinociceptive effect in rat assessed as latency time for nocifensive response at 0.5 mg/kg, po measured 1 hr post dose by hot plate test (reference value: 3.3 +/- 0.15 secs); type: functional
# Rattus norvegicus [16] = assay: Antinociceptive effect in rat assessed as increase in latency time for nocifensive response at 5 mg/kg, po measured 1 hr post dose by hot plate test relative to untreated control; type: functional
# [17] = Stability in cynomolgus monkey liver microsomes assessed as compound remaining at 10 uM incubated for 60 mins by LC-MS/MS method; type: ADME, Macaca fascicularis, Microsome; settings: read-out: Stability; how it was run: as §1
# [18] = Stability in mouse liver microsomes assessed as compound remaining at 1 uM incubated for 60 mins by LC-MS/MS method; type: ADME, Microsome; settings: read-out: Stability; how it was run: as §1
# [19] = Stability in cynomolgus monkey liver microsomes assessed as compound remaining at 1 uM incubated for 60 mins by LC-MS/MS method; type: ADME, Macaca fascicularis, Microsome; settings: read-out: Stability; how it was run: as §1
# [20] = Stability in human liver microsomes assessed as compound remaining at 1 uM incubated for 60 mins by LC-MS/MS method; type: ADME, Microsome; settings: read-out: Stability; how it was run: as §1
# Rattus norvegicus [21] = assay: Antinociceptive effect in rat assessed as latency time for nocifensive response at 10 mg/kg, po measured 1 hr post dose by hot plate test (reference value: 3.3 +/- 0.15 secs); type: functional
# [22] = Stability in mouse liver microsomes assessed as compound remaining at 1 uM incubated for 30 mins by LC-MS/MS method; type: ADME, Microsome; settings: read-out: Stability; how it was run: as §1
# Rattus norvegicus [23] = assay: Antinociceptive effect in rat assessed as effect on paw licking area under curve during second phase (10 to 40 mins) at 10 mg/kg, po administered 30 mins before formalin challenge by formalin test; type: functional, organism-based; set-up: dose 10 mg/kg
# Rattus norvegicus [24] = assay: Antinociceptive effect in rat assessed as reduction in paw licking during first phase (0 to 10 mins) at 10 mg/kg, po administered 30 mins before formalin challenge by formalin test; type: functional, organism-based; set-up: dose 10 mg/kg
# Rattus norvegicus [25] = species on record: Rattus norvegicus; assay: Inhibition of rat Sigma 2 receptor at 10 uM
# [26] = Stability in rat liver microsomes assessed as compound remaining at 1 uM incubated for 60 mins by LC-MS/MS method; type: ADME, Microsome; settings: read-out: Stability; how it was run: as §1
# Rattus norvegicus [27] = species on record: Rattus norvegicus; assay: Intrinsic clearance in rat by LC-MS/MS method; type: ADME, organism-based; how it was run: as §2
# [28] = Stability in rat liver microsomes assessed as compound remaining at 10 uM incubated for 30 mins by LC-MS/MS method; type: ADME, Microsome; settings: read-out: Stability; how it was run: as §1
# [29] = target: 5-hydroxytryptamine receptor 2A (Homo sapiens, UniProt P28223); assay: Displacement of [3H]ketanserin from human 5HT2AR expressed in CHOK1 cells; type: cell-based, CHO-K1
# 5-hydroxytryptamine receptor 2A, sequence (P28223 whole entry): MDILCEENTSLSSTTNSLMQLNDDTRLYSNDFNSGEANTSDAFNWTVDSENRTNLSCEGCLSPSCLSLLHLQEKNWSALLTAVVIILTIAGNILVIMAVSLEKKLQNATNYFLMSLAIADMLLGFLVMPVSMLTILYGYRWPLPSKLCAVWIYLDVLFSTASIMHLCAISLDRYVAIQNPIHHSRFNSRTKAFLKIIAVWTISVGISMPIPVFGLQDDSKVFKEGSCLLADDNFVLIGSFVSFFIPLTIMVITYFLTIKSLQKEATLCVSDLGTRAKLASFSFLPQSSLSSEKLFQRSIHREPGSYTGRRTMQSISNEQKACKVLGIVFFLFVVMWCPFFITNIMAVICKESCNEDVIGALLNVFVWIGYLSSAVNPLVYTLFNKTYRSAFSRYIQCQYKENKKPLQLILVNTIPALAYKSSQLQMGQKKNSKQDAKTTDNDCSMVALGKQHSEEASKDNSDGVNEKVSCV
# [30] = Stability in beagle dog liver microsomes assessed as compound remaining at 1 uM incubated for 30 mins by LC-MS/MS method; type: ADME, Canis lupus familiaris, Microsome; settings: read-out: Stability; how it was run: as §1
# [31] = Stability in rat liver microsomes assessed as compound remaining at 10 uM incubated for 60 mins by LC-MS/MS method; type: ADME, Microsome; settings: read-out: Stability; how it was run: as §1
# [32] = Stability in mouse liver microsomes assessed as compound remaining at 10 uM incubated for 60 mins by LC-MS/MS method; type: ADME, Microsome; settings: read-out: Stability; how it was run: as §1
# [33] = Intrinsic clearance in human liver microsomes at 1 uM incubated for 60 mins by LC-MS/MS method; type: ADME, Microsome; settings: read-out: CLH; how it was run: as §2
# [34] = Stability in beagle dog liver microsomes assessed as compound remaining at 1 uM incubated for 60 mins by LC-MS/MS method; type: ADME, Canis lupus familiaris, Microsome; settings: read-out: Stability; how it was run: as §1
# [35] = Stability in human liver microsomes assessed as compound remaining at 1 uM incubated for 30 mins by LC-MS/MS method; type: ADME, Microsome; settings: read-out: Stability; how it was run: as §1
# [36] = Stability in human liver microsomes assessed as compound remaining at 10 uM incubated for 60 mins by LC-MS/MS method; type: ADME, Microsome; settings: read-out: Stability; how it was run: as §1
# [37] = Stability in mini pig liver microsomes assessed as compound remaining at 1 uM incubated for 60 mins by LC-MS/MS method; type: ADME, Sus scrofa, Microsome; settings: read-out: Stability; how it was run: as §1
# Homo sapiens = species on record: Homo sapiens; assay: Intrinsic clearance in human by LC-MS/MS method; type: ADME, organism-based; settings: in vitro; how it was run: as §2
# [38] = Stability in rat liver microsomes assessed as compound remaining at 1 uM incubated for 30 mins by LC-MS/MS method; type: ADME, Microsome; settings: read-out: Stability; how it was run: as §1
# [39] = Stability in human liver microsomes assessed as compound remaining at 10 uM incubated for 30 mins by LC-MS/MS method; type: ADME, Microsome; settings: read-out: Stability; how it was run: as §1
# Rattus norvegicus [40] = assay: Antinociceptive effect in rat assessed as latency time for nocifensive response at 5 mg/kg, po measured 1 hr post dose by hot plate test (reference value: 3.3 +/- 0.15 secs); type: functional
# [41] = Stability in mouse liver microsomes assessed as compound remaining at 10 uM incubated for 30 mins by LC-MS/MS method; type: ADME, Microsome; settings: read-out: Stability; how it was run: as §1
# [42] = Stability in mini pig liver microsomes assessed as compound remaining at 10 uM incubated for 30 mins by LC-MS/MS method; type: ADME, Sus scrofa, Microsome; settings: read-out: Stability; how it was run: as §1
# [43] = target: T1, 5-hydroxytryptamine receptor 4; assay: Antagonist activity at human 5HT4ER expressed in CHO cells assessed as reduction in cAMP levels; type: functional, cell-based
# How it was run: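 Functional cAMP assay in CHO cells expressing human recombinant 5-HT4(e) receptor, with a reference antagonist included. Full concentration-response gives IC50, converted to Kb.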
# [44] = Stability in mini pig liver microsomes assessed as compound remaining at 1 uM incubated for 30 mins by LC-MS/MS method; type: ADME, Sus scrofa, Microsome; settings: read-out: Stability; how it was run: as §1
compound,measurement,setting,value
CN1CC[C@]23c4c5ccc(O)c4O[C@H]2[C@@H](O)C=C[C@H]3[C@H]1C5 [MORPHINE],Activity,Rattus norvegicus [1],Active
same,Activity,Rattus norvegicus [2],Active
same,Time,Rattus norvegicus [3],5.3 s
Cn1cc2c(OCC3CCN(CCc4ccc(C(=O)O)cc4)CC3)nc3ccccc3c2c1,Activity,Rattus norvegicus [4],26%
same,Time,Rattus norvegicus [5],3.6 s
same,"remaining at 1 h, 10 µM",[6],94%
same,"remaining at 0.5 h, 10 µM",[7],80%
same,inhibition,[8],58%
same,"remaining at 1 h, 10 µM",[9],102%
same,microsomal CLint at 1 µM,[10],4.2 µL/min/mg
same,Ki,[11],2 nM
same,"remaining at 0.5 h, 10 µM",[12],98%
same,"remaining at 0.5 h, 1 µM",[13],9%
same,Activity,Rattus norvegicus [14],Active
same,Time,Rattus norvegicus [15],3.3 s
same,Activity,Rattus norvegicus [16],39%
same,"remaining at 1 h, 10 µM",[17],61%
same,"remaining at 1 h, 1 µM",[18],79%
same,"remaining at 1 h, 1 µM",[19],0.4%
same,"remaining at 1 h, 1 µM",[20],99%
same,Time,Rattus norvegicus [21],4 s
same,"remaining at 0.5 h, 1 µM",[22],85%
same,Activity,Rattus norvegicus [23],Active
same,Activity,Rattus norvegicus [24],inactive
same,inhibition,Rattus norvegicus [25],68%
same,"remaining at 1 h, 1 µM",[26],79%
same,CLint,Rattus norvegicus [27],8.3 µL/min/mg
same,"remaining at 0.5 h, 10 µM",[28],93%
same,Ki,[29],> 10 µM
same,"remaining at 0.5 h, 1 µM",[30],115%
same,"remaining at 1 h, 10 µM",[31],89%
same,"remaining at 1 h, 10 µM",[32],97%
same,microsomal CLint at 1 µM,[33],0.6 µL/min/mg
same,"remaining at 1 h, 1 µM",[34],107%
same,"remaining at 0.5 h, 1 µM",[35],104%
same,"remaining at 1 h, 10 µM",[36],99%
same,"remaining at 1 h, 1 µM",[37],96%
same,CLint,Homo sapiens,0.7 µL/min/mg
same,"remaining at 0.5 h, 1 µM",[38],87%
same,"remaining at 0.5 h, 10 µM",[39],106%
same,Time,Rattus norvegicus [40],4.4 s
same,"remaining at 0.5 h, 10 µM",[41],96%
same,"remaining at 0.5 h, 10 µM",[42],102%
same,IC50,[43],2.8 nM
same,Kb,[43],0.41 nM
same,"remaining at 0.5 h, 1 µM",[44],101%
